Key:
Mus musculus [1] = experiment: Analgesic activity in ICR mouse assessed as pain threshold variation at 0.13 mmol/kg, ip after 30 mins by tail flick test relative to control; assay type: functional
How it was run: (§1)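 Male ICR mice (25 ± 2 g), kept on a 12/12 h light/dark cycle at 21 ± 2 °C for one day before use. Each received a single i.p. injection in 0.2 ml saline + 0.01 ml DMSO + 0.02 ml Tween-80. Vehicle-only mice served as controls. Basal tail-flick threshold was measured four times (BPT). Thresholds were then read every 30 min for 150 min. PTV = (post-dose threshold − BPT)/BPT. n = 10, x ± SD.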

Mus musculus [2] = experiment: Thrombotic toxicity in ICR mouse assessed as tail bleeding time at 1.3 mmol/kg, ip after 5 mins; assay type: organism-based; conditions: in vivo
How it was run: (§2)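 Male ICR mice (25 ± 2 g) were kept one day on a 12/12 h light/dark cycle at 21 ± 2 °C. Each received a single i.p. dose of 1.30 mmol/kg in saline/DMSO/Tween-80 (0.2/0.01/0.02 ml), or the solvent only. The restrained mouse had 1 mm cut from the tail before dosing and at 5, 15, 30 and 60 min. Bleeding time (s) is reported as mean ± SD.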

Mus musculus [3] = experiment: Thrombotic toxicity in ICR mouse assessed as tail bleeding time at 1.3 mmol/kg, ip after 30 mins; assay type: organism-based; conditions: in vivo, 0.5 h; how it was run: as §2
Mus musculus [4] = experiment: Analgesic activity in ICR mouse assessed as pain threshold variation at 0.13 mmol/kg, ip after 90 mins by tail flick test relative to control; assay type: functional; how it was run: as §1
Mus musculus [5] = experiment: Analgesic activity in ICR mouse assessed as pain threshold variation at 0.13 mmol/kg, ip after 120 mins by tail flick test; assay type: functional; how it was run: as §1
Mus musculus [6] = experiment: Analgesic activity in ICR mouse assessed as pain threshold variation at 0.13 mmol/kg, ip after 150 mins by tail flick test; assay type: functional; how it was run: as §1
[7] = Cardiovascular toxicity in rat aorta assessed as inhibition of noradrenaline-induced vasoconstriction at 5 mM relative to control; assay type: tissue-based; conditions: isolated rat aorta
How it was run: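 Rat aortic strips were contracted with noradrenaline, washed, stabilized for 30 min, and contracted again. At peak contraction, compound was added (final 5 × 10^-3 M) or vehicle alone. The relaxant response was recorded as percentage inhibition of the contraction.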

Mus musculus [8] = experiment: Thrombotic toxicity in ICR mouse assessed as tail bleeding time at 1.3 mmol/kg, ip after 15 mins; assay type: organism-based; conditions: in vivo, 0.25 h; how it was run: as §2
Mus musculus [9] = experiment: Thrombotic toxicity in ICR mouse assessed as tail bleeding time at 1.3 mmol/kg, ip after 60 mins; assay type: organism-based; conditions: in vivo, 1 h; how it was run: as §2
Mus musculus [10] = experiment: Analgesic activity in ICR mouse assessed as pain threshold variation at 0.13 mmol/kg, ip after 60 mins by tail flick test relative to control; assay type: functional; how it was run: as §1

Molecule `CC1(C)N=C(c2ccccc2O)N(O)C1(C)C` has an Activity (Mus musculus [1]) of 50.76%, an Activity (Mus musculus [2]) of 118 s and an Activity (Mus musculus [3]) of 119 s. For the same molecule, the Activity (Mus musculus [4]) was 68.27%, the Activity (Mus musculus [5]) was 73.13% and the Activity (Mus musculus [6]) was 67.3%. The inhibition at 5000 µM [7] was 22.9%, the Activity (Mus musculus [8]) was 117 s and the Activity (Mus musculus [9]) was 118 s. It also gave an Activity (Mus musculus [10]) of 49.93%.
`CC1(C)N=C(c2ccc(O)cc2)N(O)C1(C)C` gave an Activity (Mus musculus [1]) of 57.6%, an Activity (Mus musculus [2]) of 116 s and an Activity (Mus musculus [3]) of 119 s. It also gave an Activity (Mus musculus [4]) of 79.8%, an Activity (Mus musculus [5]) of 53.45% and an Activity (Mus musculus [6]) of 27.62%. The inhibition at 5000 µM [7] was 13.6%, the Activity (Mus musculus [8]) was 118 s and the Activity (Mus musculus [9]) was 119 s. It also gave an Activity (Mus musculus [10]) of 74.74%.
With `COc1ccc(C2=NC(C)(C)C(C)(C)N2O)c(OC)c1` the Activity (Mus musculus [1]) was 52.93%, the Activity (Mus musculus [2]) was 118 s and the Activity (Mus musculus [3]) was 119 s. For the same molecule, the Activity (Mus musculus [4]) was 44.96%, the Activity (Mus musculus [5]) was 38.34% and the Activity (Mus musculus [6]) was 37.89%. It also gave an inhibition at 5000 µM [7] of 23.3%, an Activity (Mus musculus [8]) of 118 s and an Activity (Mus musculus [9]) of 117 s. It also gave an Activity (Mus musculus [10]) of 44.85%.
`CC1(C)N=C(c2ccc(Cl)cc2Cl)N(O)C1(C)C` showed an Activity (Mus musculus [1]) of 46.97%, an Activity (Mus musculus [2]) of 117 s and an Activity (Mus musculus [3]) of 119 s. It also gave an Activity (Mus musculus [4]) of 44.1%, an Activity (Mus musculus [5]) of 46.12% and an Activity (Mus musculus [6]) of 45.99%. The inhibition at 5000 µM [7] was 15.9%, the Activity (Mus musculus [8]) was 117 s and the Activity (Mus musculus [9]) was 119 s. It also gave an Activity (Mus musculus [10]) of 46.31%.
Work on `COc1cc(C2=NC(C)(C)C(C)(C)N2O)ccc1O` yielded an Activity (Mus musculus [1]) of 47.57%, an Activity (Mus musculus [2]) of 119 s and an Activity (Mus musculus [3]) of 119 s. For the same molecule, the Activity (Mus musculus [4]) was 60.65%, the Activity (Mus musculus [5]) was 52.21% and the Activity (Mus musculus [6]) was 40.56%. The inhibition at 5000 µM [7] was 20.6%, the Activity (Mus musculus [8]) was 118 s and the Activity (Mus musculus [9]) was 117 s. The Activity (Mus musculus [10]) was 61.52%.
`COc1ccc(C2=NC(C)(C)C(C)(C)N2O)cc1O` showed an Activity (Mus musculus [1]) of 44.33%, an Activity (Mus musculus [2]) of 120 s and an Activity (Mus musculus [3]) of 117 s. The Activity (Mus musculus [4]) was 60.71%, the Activity (Mus musculus [5]) was 50.77% and the Activity (Mus musculus [6]) was 41.62%. For the same molecule, the inhibition at 5000 µM [7] was 35.1%, the Activity (Mus musculus [8]) was 118 s and the Activity (Mus musculus [9]) was 119 s. It also gave an Activity (Mus musculus [10]) of 59.85%.
In the case of `Cc1ccc(C2=NC(C)(C)C(C)(C)N2O)cc1`, the Activity (Mus musculus [1]) is reported as 42.06%, the Activity (Mus musculus [2]) is reported as 119 s and the Activity (Mus musculus [3]) is reported as 117 s. The Activity (Mus musculus [4]) was 48.82%, the Activity (Mus musculus [5]) was 39.96% and the Activity (Mus musculus [6]) was 45.41%. It also gave an inhibition at 5000 µM [7] of 16.7%, an Activity (Mus musculus [8]) of 118 s and an Activity (Mus musculus [9]) of 119 s. It also gave an Activity (Mus musculus [10]) of 55.16%.
`CC1(C)N=C(c2ccc(Cl)c(Cl)c2)N(O)C1(C)C` showed an Activity (Mus musculus [1]) of 20.52%, an Activity (Mus musculus [2]) of 118 s and an Activity (Mus musculus [3]) of 118 s. For the same molecule, the Activity (Mus musculus [4]) was 41.9%, the Activity (Mus musculus [5]) was 40.17% and the Activity (Mus musculus [6]) was 50.62%. The inhibition at 5000 µM [7] was 22.8%, the Activity (Mus musculus [8]) was 118 s and the Activity (Mus musculus [9]) was 117 s. For the same molecule, the Activity (Mus musculus [10]) was 21.43%.
`CC1(C)N=C(c2ccccc2)N(O)C1(C)C` gave an Activity (Mus musculus [1]) of 43.67%, an Activity (Mus musculus [2]) of 117 s and an Activity (Mus musculus [3]) of 118 s. For the same molecule, the Activity (Mus musculus [4]) was 37.07%, the Activity (Mus musculus [5]) was 37.41% and the Activity (Mus musculus [6]) was 35.48%. The inhibition at 5000 µM [7] was 22.9%, the Activity (Mus musculus [8]) was 119 s and the Activity (Mus musculus [9]) was 117 s. The Activity (Mus musculus [10]) was 37.68%.
For `CC1(C)N=C(c2ccccc2[N+](=O)[O-])N(O)C1(C)C`, the Activity (Mus musculus [1]) was 28.95%, the Activity (Mus musculus [2]) was 119 s and the Activity (Mus musculus [3]) was 119 s. The Activity (Mus musculus [4]) was 45.93%, the Activity (Mus musculus [5]) was 50.91% and the Activity (Mus musculus [6]) was 40.04%. It also gave an inhibition at 5000 µM [7] of 30.2%, an Activity (Mus musculus [8]) of 119 s and an Activity (Mus musculus [9]) of 118 s. The Activity (Mus musculus [10]) was 45.14%.
For `CC1(C)N=C(c2ccc([N+](=O)[O-])cc2)N(O)C1(C)C`, the Activity (Mus musculus [1]) was 44.15%, the Activity (Mus musculus [2]) was 118 s and the Activity (Mus musculus [3]) was 117 s. It also gave an Activity (Mus musculus [4]) of 36.31%, an Activity (Mus musculus [5]) of 35.97% and an Activity (Mus musculus [6]) of 47.81%. The inhibition at 5000 µM [7] was 32.7%, the Activity (Mus musculus [8]) was 117 s and the Activity (Mus musculus [9]) was 117 s. The Activity (Mus musculus [10]) was 38.32%.
`CC1(C)N=C(c2cccc([N+](=O)[O-])c2)N(O)C1(C)C` gave an Activity (Mus musculus [1]) of 52.76%, an Activity (Mus musculus [2]) of 117 s and an Activity (Mus musculus [3]) of 119 s. For the same molecule, the Activity (Mus musculus [4]) was 63.46%, the Activity (Mus musculus [5]) was 60.26% and the Activity (Mus musculus [6]) was 70.83%. It also gave an inhibition at 5000 µM [7] of 31.8%, an Activity (Mus musculus [8]) of 118 s and an Activity (Mus musculus [9]) of 117 s. It also gave an Activity (Mus musculus [10]) of 62.07%.
Molecule `COc1ccc(C2=NC(C)(C)C(C)(C)N2O)cc1OC` has an Activity (Mus musculus [1]) of 50.9%, an Activity (Mus musculus [2]) of 117 s and an Activity (Mus musculus [3]) of 118 s. The Activity (Mus musculus [4]) was 54.54%, the Activity (Mus musculus [5]) was 38.43% and the Activity (Mus musculus [6]) was 35.37%. The inhibition at 5000 µM [7] was 17.9%, the Activity (Mus musculus [8]) was 117 s and the Activity (Mus musculus [9]) was 118 s. For the same molecule, the Activity (Mus musculus [10]) was 50.12%.
With `CC1(C)N=C(c2ccc3c(c2)OCO3)N(O)C1(C)C` the Activity (Mus musculus [1]) was 58.82%, the Activity (Mus musculus [2]) was 120 s and the Activity (Mus musculus [3]) was 119 s. It also gave an Activity (Mus musculus [4]) of 67.15%, an Activity (Mus musculus [5]) of 59.77% and an Activity (Mus musculus [6]) of 60.22%. It also gave an inhibition at 5000 µM [7] of 21.9%, an Activity (Mus musculus [8]) of 119 s and an Activity (Mus musculus [9]) of 118 s. For the same molecule, the Activity (Mus musculus [10]) was 68.46%.
`CN(C)c1ccc(C2=NC(C)(C)C(C)(C)N2O)cc1` showed an Activity (Mus musculus [1]) of 34.3%, an Activity (Mus musculus [2]) of 117 s and an Activity (Mus musculus [3]) of 117 s. It also gave an Activity (Mus musculus [4]) of 40.17%, an Activity (Mus musculus [5]) of 37.34% and an Activity (Mus musculus [6]) of 31.27%. It also gave an inhibition at 5000 µM [7] of 6.63%, an Activity (Mus musculus [8]) of 117 s and an Activity (Mus musculus [9]) of 119 s. The Activity (Mus musculus [10]) was 39.44%.
With `COc1ccc(C2=NC(C)(C)C(C)(C)N2O)cc1` the Activity (Mus musculus [1]) was 64.55%, the Activity (Mus musculus [2]) was 119 s and the Activity (Mus musculus [3]) was 118 s. It also gave an Activity (Mus musculus [4]) of 66.49%, an Activity (Mus musculus [5]) of 65.23% and an Activity (Mus musculus [6]) of 46.74%. It also gave an inhibition at 5000 µM [7] of 19.7%, an Activity (Mus musculus [8]) of 118 s and an Activity (Mus musculus [9]) of 118 s. The Activity (Mus musculus [10]) was 76.13%.
With `CC1(C)N=C(c2cccc(O)c2)N(O)C1(C)C` the Activity (Mus musculus [1]) was 50.69%, the Activity (Mus musculus [2]) was 117 s and the Activity (Mus musculus [3]) was 118 s. It also gave an Activity (Mus musculus [4]) of 59.94%, an Activity (Mus musculus [5]) of 77.78% and an Activity (Mus musculus [6]) of 72.88%. It also gave an inhibition at 5000 µM [7] of 46.3%, an Activity (Mus musculus [8]) of 119 s and an Activity (Mus musculus [9]) of 119 s. It also gave an Activity (Mus musculus [10]) of 59.38%.
